A selection: hits, their analogues and other compounds. The true share with any hit is near 2.2%.
HIV Env fusion: HIV envelope-mediated fusion inhibition. inhibition, % at 12.3 µM. AID 651610. 360,000 tested, 1.1% active. HeLa-JRFL Env/CEM21 cell fusion, luciferase;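 active = mean replicate inhibition score of at least 50 and every replicate individually at or above 50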;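 also: 0% = plate neutral controls and 100% = maraviroc near 300 nM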
FXN GAA850 act: increases GAA850 frataxin promoter reporter activity. HEK293 lucGAA850 FXN promoter luciferase reporter, 24 h; percent of 10 µM SAHA response. activation, % at 6 µM. 360,000 tested, 0.56% active. AID 540364;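 active = activation above the average of all compounds screened plus 3 SD, cutoff fixed separately per campaign, cut at about 7.5% in these data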;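 also: 0% = DMSO wells and 100% = 10 µM SAHA wells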
NR2E3 ag-1: NR2E3 (human) agonism. Q9Y5X4. GST-NR2E3/biotin-RetCOR TR-FRET, 1536-well. inhibition of corepressor binding, % at 4.78 µM. 320,000 tested, 0.12% active. AID 2300;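 active = percent inhibition above the cutoff of mean plus 3 SD of all tested compounds, set per screening campaign, cut at about 20% in these data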;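 also: 0% = DMSO wells and 100% = biotin wells as full block of FRET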
Target sequence (Q9Y5X4 whole entry, looked up): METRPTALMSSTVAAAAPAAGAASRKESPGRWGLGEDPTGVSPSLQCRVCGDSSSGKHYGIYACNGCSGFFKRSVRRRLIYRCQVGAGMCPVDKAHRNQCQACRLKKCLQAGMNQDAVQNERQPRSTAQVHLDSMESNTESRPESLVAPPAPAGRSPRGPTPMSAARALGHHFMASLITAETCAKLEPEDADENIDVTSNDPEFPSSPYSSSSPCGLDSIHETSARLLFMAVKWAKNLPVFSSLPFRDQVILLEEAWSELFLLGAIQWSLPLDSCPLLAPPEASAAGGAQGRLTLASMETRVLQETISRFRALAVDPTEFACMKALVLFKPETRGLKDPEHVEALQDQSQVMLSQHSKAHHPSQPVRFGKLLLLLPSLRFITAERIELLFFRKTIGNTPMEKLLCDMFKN
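Material: NR2E3–RetCOR corepressor complex / Incubation: Compound–protein incubation for 5 h at 4 °C / Dosing: compound at 4.8 µM, single dose / Detection: time-resolved FRET / Benchmarks: high control biotin, low control 0.6% DMSO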
NR2E3 ag-2: agonists of human NR2E3 nuclear receptor | CHO-S Gal4-NCOR/VP16-NR2E3 two-hybrid, luciferase | inhibition of corepressor binding, % at 3.98 µM | 360,000 tested, 0.35% active | Q9Y5X4;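 active = inhibition above the mean of all tested compounds plus 3 SD, cut at about 70% in these data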;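 also: 0% = DMSO with NR2E3 transfected cells and 100% = cells lacking NR2E3 construct; higher means lower luciferase signal from less NR2E3 corepressor binding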
V-ATPase pHluor: alters yeast V-ATPase proton transport. S. cerevisiae, pHLuorin cytosolic pH fluorescence. response, % at 10 µM. 350,000 tested, 0.37% active; in the data active = response mostly above about 7.3%, no sharp cut-off; inactive = mostly below about 5.4%; also: actives read high
GalR3 antagonist: blocks the human galanin receptor 3 | O60755 | HEK293 GalR3-CNG cAMP membrane potential fluorescence; galR3 body fused to GalR1 C-terminus | inhibition, % at 3 µM | 360,000 tested, 0.44% active;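 active = inhibition above the screen-wide average plus 3 SD, cut at about 13% in these data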;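 also: forskolin and galanin both at EC90 stimulate the cells; cAMP rise reported by CNG channel membrane potential dye signal; 0% = forskolin plus galanin with DMSO and 100% = forskolin alone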
Target sequence (O60755 1-299 limits assumed): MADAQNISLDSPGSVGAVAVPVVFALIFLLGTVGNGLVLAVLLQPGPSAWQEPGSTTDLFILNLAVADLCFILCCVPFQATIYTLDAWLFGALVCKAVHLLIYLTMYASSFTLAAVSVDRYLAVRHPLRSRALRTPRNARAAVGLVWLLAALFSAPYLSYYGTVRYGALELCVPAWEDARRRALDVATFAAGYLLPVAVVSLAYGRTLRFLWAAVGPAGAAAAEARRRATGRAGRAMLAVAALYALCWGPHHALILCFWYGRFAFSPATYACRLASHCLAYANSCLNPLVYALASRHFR
Numbers without * were called inactive; . = not tested or not shown; [ ] = remark or other dose.

SMILES | HIV Env fusion | FXN GAA850 act | NR2E3 ag-1 | NR2E3 ag-2 | V-ATPase pHluor | GalR3 antagonist
Nc1ccc(S(=O)(=O)c2ccc(N3CCOCC3)c(N)c2)cc1 | 81* | 4 | . | 11 | -1 | 0
O=S(=O)(NC1CCN(Cc2ccccc2)CC1)c1cccc(S(=O)(=O)N2CCOCC2)c1 | -30 | 1 | -2 | 4 | 15* | -1
C[C@H](CO)N1C[C@H](C)[C@H](CN(C)Cc2ccc(C(F)(F)F)cc2)OCCCC[C@H](C)Oc2ccc(NC(=O)Nc3ccc(C(F)(F)F)cc3)cc2C1=O | 66*[16.7 µM] | . | . | . | . | .
COc1ccc(C(C(=O)NC2CCCCC2)N(C(=O)CCl)c2ccc(C)cc2)cc1 (stereo not drawn) | 56* | -11 | -2 | 4 | -1 | -3
Cc1ccc(C(C(=O)NC(C)(C)C)N(Cc2cccs2)C(=O)c2csnn2)cc1 (stereo not drawn) | 79* | 2 | 1 | 1 | 3 | -4
O=C(C[C@H]1CC[C@@H]2[C@H](COC[C@@H](O)CN2C(=O)c2cccnc2)O1)NC1Cc2ccccc2C1 | 7[16.7 µM] | . | . | . | . | .
Cc1noc(C)c1NC(=O)Nc1ccc2c(c1)C(=O)N([C@H](C)CO)C[C@H](C)[C@@H](CN(C)C(=O)NC(C)C)OCCCC[C@H](C)O2 | -3[16.7 µM] | . | . | . | . | .
Cc1noc(C)c1NC(=O)Nc1ccc2c(c1)C(=O)N([C@@H](C)CO)C[C@@H](C)[C@@H](CN(C)C(=O)C1CCCCC1)OCCCC[C@H](C)O2 | 14[16.7 µM] | . | . | . | . | .
O=C(N/N=C/c1ccc(OC(=O)c2ccccc2)cc1)c1cccnc1 | 57* | 2 | 3 | -9 | 0 | -7
CCOC(=O)c1ccc2c(c1)n(CC)c(/C=C/N(C)c1ccccc1)[n+]2CC | 19 | 7 | -2 | -27 | -3 | -2
CC1C/C(=C/c2ccncc2)C(=O)/C(=C/c2ccncc2)C1 (stereo not drawn) | 81* | -17 | 1 | -3 | 3 | -9
CO[C@H]1CC[C@H]2CCN(C)C(=O)[C@@H](C)N(C)C(=O)c3cc(C#N)ccc3OC[C@H]1O2 | -13[16.7 µM] | . | . | . | . | .
C[C@H]1CCCCO[C@@H](CN(C)Cc2ccc(C(F)(F)F)cc2)[C@@H](C)CN([C@@H](C)CO)C(=O)c2cc(NC(=O)Nc3ccc(C(F)(F)F)cc3)ccc2O1 | 82*[16.7 µM] | . | . | . | . | .
COc1ccc(Cl)cc1C(=O)NNC(=S)NC(=O)c1cc(-c2ccccc2)nc2ccccc12 | 73* | 0 | -4 | 6 | -2 | -3
Cc1ccc([C@H]2C(C(=O)O)=CC[C@@H](c3ccc(C)cc3)N2S(=O)(=O)c2ccccc2C)cc1 | -22 | -1 | . | 2 | 3 | 2
COc1ccc(-c2noc(CCCC(=O)O)n2)cc1 | 84* | -15 | 0 | 33 | -3 | -5
Cc1nn(C)cc1NC(=O)C[C@H]1CC[C@@H]2[C@H](COc3ccc(NC(=O)NC(C)C)cc3C(=O)N2C)O1 | 5[16.7 µM] | . | . | . | . | .
Cc1ccc2oc(C(=O)N3CCCCCC3)c(C)c2c1 | . | 7 | 3 | -110 | -3 | -5
CC(=O)N(Cc1ccc(F)cc1)C1=C(NCCc2ccccc2)C(=O)c2ccccc2C1=O | 84* | -1 | 3 | 17 | -2 | -3
C[C@@H]1CN([C@H](C)CO)C(=O)c2c(c3ccccc3n2C)-c2ccccc2CO[C@H]1CN(C)S(=O)(=O)c1cccc(F)c1 | 49[16.7 µM] | . | . | . | . | .
Oc1ccc(C[C@H]2CN([C@@H](Cc3ccccc3)CN3CCC[C@@H]3CN3C(=S)NC[C@@H]3Cc3ccccc3)C(=S)N2CC2CCCCC2)cc1 | 7 | . | . | -7 | . | -1
O=c1ccc2c([nH]1)CCCCCCCCCC2 | 56* | -1 | -2 | 35 | 0 | -10
CN(Cc1nccn1C)C(=O)c1cc(COc2ccc3ncccc3c2)on1 | 12 | 0 | -2 | 1 | 1 | -4
CCc1ccc(NC(=O)C2CCCN(S(=O)(=O)c3cccnc3)C2)cc1 (stereo not drawn) | -5 | -1 | 0 | -28 | 2 | -6
COc1ccc(NC(=O)CN(C)C(=O)CN2C(=O)c3ccc([N+](=O)[O-])cc3C2=O)cc1 | -9 | 3 | -11 | 2 | -1 | 6
SMILES | HIV Env fusion | FXN GAA850 act | NR2E3 ag-1 | NR2E3 ag-2 | V-ATPase pHluor | GalR3 antagonist
C[C@@H]1CN([C@@H](C)CO)C(=O)c2ccccc2-c2ccccc2CO[C@@H]1CN(C)C(=O)CCC(F)(F)F | 15[16.7 µM] | . | . | . | . | .
CCOc1ccc(C(=O)NCC(=O)OCc2c(C)noc2C)cc1 | . | -1 | 3 | 3 | 2 | 0
CCCCc1nnc(NC(=O)c2nc3nccc(C)n3n2)s1 | 2 | -1 | -2 | -2 | -1 | -5
CC1(C)CC(=O)C2=C(C1)OC1=C(C2)C(=O)CC(C)(C)C1 | . | 4 | -3 | 10 | 146* | -12
C[C@H]1CN([C@@H](C)CO)C(=O)c2cccc(NC(=O)C3CCOCC3)c2O[C@H]1CN(C)S(=O)(=O)c1ccc(F)cc1 | -9[16.7 µM] | . | . | . | . | .
CC(C)NC(=O)Nc1ccc2c(c1)CC(=O)N([C@H](C)CO)C[C@@H](C)[C@@H](CN(C)C(=O)Nc1ccc(F)cc1)O2 | 18[16.7 µM] | . | . | . | . | .
Cc1noc(C)c1NC(=O)N[C@@H]1CC[C@@H](CCNC(=O)C2CCC2)O[C@@H]1CO | -2[16.7 µM] | . | . | . | . | .
O=[N+]([O-])c1ccc(O)c(-c2cc(C(F)(F)F)nc(-c3ccccc3)n2)c1 | 60* | -2 | -1 | 28 | 1 | -2
O=S(=O)(NCC[C@H]1CC[C@H](NS(=O)(=O)c2ccccc2Cl)[C@H](CO)O1)c1ccc(Cl)cc1 | 58*[16.7 µM] | . | . | . | . | .
Cc1ccc(NC(=O)COC(=O)C2(C)CC2(Cl)Cl)cc1S(=O)(=O)N1CCOCC1 (stereo not drawn) | -208 | -1 | . | 7 | 23* | -5
O=C(C[C@H]1C=C[C@H](NS(=O)(=O)c2ccc(F)cc2)[C@@H](CO)O1)NCCN1CCCCC1 | -44[16.7 µM] | . | . | . | . | .
COCCn1c(SC(C)C(=O)NC2CCCCC2C)nc2ccccc2c1=O (stereo not drawn) | 75* | 3 | 0 | 16 | -1 | .
O=C(C[C@@H]1C=C[C@H](NC(=O)c2ccccc2)[C@H](CO)O1)NCc1ccc(Oc2ccccc2)cc1 | 61*[16.7 µM] | . | . | . | . | .
CC(C)(C)n1ncc2c(=O)n(Cc3cccc(Cn4cnc5c(cnn5C(C)(C)C)c4=O)c3F)cnc21 | 92* | 0 | . | 10 | 0 | 0
CC(C)COc1ccc(-c2nn(-c3ccccc3)cc2C(=O)Nc2nccs2)cc1 | 72* | 1 | -1 | -2 | -4 | -3
CCCCN1CC(COCc2ccccc2)Oc2cccc(Oc3ccc(C(C)C)cc3)c2S1(=O)=O (stereo not drawn) | 63* | 1 | . | 0 | 0 | -5
Nc1nc(Cl)cc(N2CCCC2)n1 | 2 | 1 | -2 | -33 | 2 | -2
CC(NCC(O)COc1ccc2ccccc2c1)c1ccccc1 (stereo not drawn) | 65* | 0 | -1 | 0 | 1 | -17

From PubChem
